Source: PubChem BioAssay
The list is not random: actives were taken first. Their share in the collection is about 1.7%.
ZTA DNA inh = counter-screen for EBNA-1 inhibitors: inhibitors of Epstein-Barr virus ZTA; P03206; ZTA-DNA binding, fluorescence polarization; inhibition, % at 11 µM; 320,000 tested, 0.15% active; in the data active = inhibition above about 33%
HCV core dimer = inhibitors of HCV core protein dimerization, primary screen, biochemical, TR-FRET, high-throughput; inhibition, % at 5 µM; 300,000 tested, 0.33% active; AID 1899, 2009; TR-FRET GST/Flag-core106 dimerization, 1536-well;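 active = inhibition above the mean of all tested compounds plus 3 SD, set per screening campaign, cut at about 45% in these data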
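test system = GST/Flag-tagged HCV core106 proteins | probe or stimulus = Eu donor and XL665 acceptor anti-tag antibodies | times = compound-protein-antibody incubation 4 h at 22.5 °C | signal = TR-FRET, excitation 340 nm, emission 617 and 671 nm | measure = percent inhibition of core106 dimerization signal | controls = wells lacking GST-core106 and wells with excess unlabelled core106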
PP1 counter = PP1-alpha phosphatase inhibitors, primary screen, counter-screen for PP5 inhibitor project, biochemical, fluorescence, OMFP substrate, single point; Serine/threonine-protein phosphatase PP1-alpha catalytic subunit (Homo sapiens), P62136; purified PP1alpha; inhibition, % at 6.7 µM; 320,000 tested, 0.9% active;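 active = inhibition above the mean inhibition of all tested compounds plus 3 SD, computed separately for each screening campaign, cut at about 15% in these data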
Target sequence (P62136 whole entry, looked up): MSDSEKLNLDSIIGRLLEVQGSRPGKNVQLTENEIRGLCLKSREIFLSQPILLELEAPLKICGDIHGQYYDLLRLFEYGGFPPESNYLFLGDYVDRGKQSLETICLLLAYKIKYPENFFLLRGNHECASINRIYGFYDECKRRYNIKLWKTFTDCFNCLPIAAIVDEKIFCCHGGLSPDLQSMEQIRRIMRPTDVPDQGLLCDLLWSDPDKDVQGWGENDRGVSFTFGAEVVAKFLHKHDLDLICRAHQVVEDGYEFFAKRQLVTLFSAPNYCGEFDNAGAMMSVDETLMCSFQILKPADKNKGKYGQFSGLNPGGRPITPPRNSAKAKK
EBNA-1 inh = EBNA-1 DNA-binding inhibitors, primary screen, biochemical, fluorescence polarization; inhibition, % at 14.8 µM; 300,000 tested, 0.34% active; AID 1950, 2009; in the data active = inhibition above about 28%
PP5 primary = PP5 phosphatase inhibitors, primary screen, biochemical, fluorescence; inhibition, % at 6.7 µM; purified PP5c, OMFP substrate fluorescence; AID 1987, 2009; 320,000 tested, 0.18% active;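 active = inhibition above the campaign's mean inhibition across all tested compounds plus 3 SD, cut at about 9.5% in these data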
PP1 inh confirm = PP1 phosphatase inhibitors, confirmation, biochemical, fluorescence, OMFP substrate, triplicate. AID 2358, 2010. shares compounds with PP1 counter. inhibition, % at 6.7 µM. 1,900 tested, 52% active. purified PP1alpha;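 active = mean PP1 inhibition above a set limit taken from the earlier primary screen, cut at about 15% in these data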
PP5 counter = PP5 phosphatase inhibition by PP1 hits, confirmation, counter-screen for PP1 inhibitor project, biochemical, fluorescence, triplicate | shares compounds with PP1 counter | 1,900 tested, 4% active | purified PP5c, OMFP fluorescence | inhibition, % at 6.7 µM;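 active = mean PP5 inhibition over triplicate wells above about 9.5% taken from the earlier PP1 screen, limit read from the data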
A number is an active result; - = inactive; . = no result given.

SMILES	ZTA DNA inh	HCV core dimer	PP1 counter	EBNA-1 inh	PP5 primary	PP1 inh confirm	PP5 counter
CCc1ccc(Nc2n[n+](-c3ccccc3)c(-c3c(Cl)cccc3Cl)s2)cc1	-	-	31	-	-	-	-
O=c1c2cc(Cl)ccc2[nH]c(=S)n1Cc1ccco1	-	-	-	-	-	.	.
O=C1OCCN1c1c(-c2ccccc2)c(-c2cccs2)nc2c(-c3ccccc3)cccc12	-	-	-	-	-	.	.
COc1ccc(NC(=O)Nc2cc(NC(=O)Nc3ccc(OC)cc3)c(C)nc2C)cc1	-	-	18.3	-	-	21.1	-
O=C(COC(=O)c1cc(-c2cccs2)nn1-c1ccccc1)Nc1ccc(F)c([N+](=O)[O-])c1	-	-	-	-	-	.	.
CCOC(=O)c1cnc(-n2nc(C)cc2C)nc1NCc1ccc2c(c1)OCO2	-	-	31.3	-	-	59.2	-
COc1cc(/C=C2\SC(=Nc3ccccc3)N(CCc3c[nH]c4ccccc34)C2=O)ccc1OC(C)C(=O)O (stereo not given)	-	-	18	-	-	-	-
O=C(CSc1nc2c([nH]c3ccccc32)c(=O)n1-c1cccc(Cl)c1)N1CCOCC1	-	-	22	37	-	25	-
CS(=O)(=O)N(Cc1ccc(C(=O)NC2CCCC2)cc1)c1ccccc1	-	-	-	-	-	.	.
CCC(=O)Nc1nnc(/C=C/c2ccc(OC)cc2)s1	-	-	22	-	-	-	-
CCCCC(=O)NC(c1ccc(N(C)C)cc1)c1ccc2cccnc2c1O (stereo not given)	-	-	28.8	-	-	21.0	-
Nc1cc(=O)[nH]c(SCC(=O)N2CCCc3ccccc32)n1	-	-	-	-	-	.	.
O=C(Nc1ccc(Cl)cc1)C1C2C=CC3(O2)C1C(=O)N(CCN1CCCCC1)C3C(=O)NC1CCCCC1 (stereo not given)	-	-	-	-	-	.	.
COc1ccc(C2CC(c3ccccc3)=NN2C(=O)COC(=O)c2cc(S(=O)(=O)N3CCOCC3)ccc2Cl)cc1 (stereo not given)	-	-	20	-	-	-	-
Cc1ccc(S(=O)(=O)N2CCC(=O)N(C(COCc3ccccc3)Cc3ccccc3)CC2)cc1 (stereo not given)	-	-	-	-	-	.	.
Cc1cccc(N2C(=O)C(O)=C(C(=O)c3cccs3)C2c2ccccc2)n1 (stereo not given)	-	-	-	-	-	.	.
Cc1ccc2[nH]c3c(=O)n(CC(=O)N4CCN(C)CC4)ncc3c2c1	-	-	-	-	-	.	.
O=C(CNC1CCCCC1)Nc1cc(S(=O)(=O)N2CCOCC2)ccc1Cl	-	-	-	-	-	.	.
Cc1cc(C(=O)CN2C(=O)C(=O)N(C3CCCC3)C2=O)c(C)n1CCc1ccc(F)cc1	-	.	18	.	-	-	-
CC(C)c1ccccc1NC(=O)COC(=O)/C=C/c1cccc([N+](=O)[O-])c1	-	-	-	-	-	.	.
CCN1CCN(S(=O)(=O)c2ccc(Cl)c(C(=O)Nc3ccccc3N3CCCCC3)c2)CC1	-	-	23	-	-	-	-
COCCN1C(=O)/C(=C/c2ccc(Oc3ccc([N+](=O)[O-])cn3)c(OC)c2)SC1=Nc1ccccc1	-	-	-	-	-	.	.
Cn1cnnc1SCc1ccc(C(=O)N=Nc2c(O)n(Cc3ccc(Cl)cc3)c3ccccc23)cc1	-	-	20.3	-	-	15.9	-
CCc1ccccc1NC(=O)CN1CCN(C(=O)CNC(=O)c2ccc(N3CCCC3=O)cc2)CC1	-	.	-	.	-	.	.
CC(C)(C)NC(=O)N1CCN(c2nc(-c3ccccc3)ns2)CC1	-	-	53	-	-	-	-
COc1cc(C(=O)NCC2CCCN2S(=O)(=O)c2cccs2)cc(OC)c1OC (stereo not given)	-	-	-	-	-	.	.
CCCCc1ccc(Nc2nc(CCC)cc(=O)[nH]2)cc1	-	-	18	-	-	-	-
COc1ccc(-c2cc(-c3ccc(Cl)cc3)c(C#N)c(SCC(=O)O)n2)cc1	-	-	48	-	-	28	-
